Test [1] is filed under the species Cavia porcellus. The test can be described thus: Agonist activity was assessed as the concentration which gave a 50% increase in the response to electrical stimulation in the guinea pig ileum and is expressed as percent of the maximum 5-HT response = 78%. In kind it is functional. Put shortly:
(§1)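 Guinea pig ileum myenteric plexus–longitudinal muscle strip, 0.5 g tension, transmural stimulation at 0.2 Hz and 1.5 ms. Phenoxybenzamine 10^-7 M present, voltage set to give 50% of supramaximal contraction. After two reproducible cumulative 5-HT curves, a cumulative agonist curve was run (60–120 s contact). EC50 = concentration giving 50% increase of the stimulated response, relative to maximum. Max effect expressed as % of 5-HT maximum, 95% confidence limits.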

The species named for test [2] is Cavia porcellus. The test is described as follows: Antagonist activity was calculated as the concentration which produced a 50% reduction in the submaximal of 5-HT induced contractions guinea pig ileum. It is filed as functional.
For test [3], the species on record is Cavia porcellus. The test is described as follows: Agonist activity was assessed as the concentration which gave a 50% increase in the response to electrical stimulation in the guinea pig ileum; NA is not active. It is filed as functional. In outline: as §1
For test [4], the target named is T1, 5-hydroxytryptamine receptor 4 (Rattus norvegicus, UniProt Q62758). The test is described as follows: Binding affinity (Ki+/-SEM) against 5-hydroxytryptamine 4 receptor from cheng Prusoff equation by using [3H]GR-113808 in rat striatum. Put shortly:
(§2)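 Rat striatal membranes in 50 mM Hepes pH 7.4, 0.1–0.2 mg protein in 0.5 mL, with [3H]GR 113808. Seven drug concentrations, tested in triplicate. Nonspecific binding defined with 10 μM ML 10302. Bound ligand collected by filtration on PEI-soaked GF/B filters, washed with 50 mM Tris-HCl pH 8.4, counted by scintillation. IC50 fitted, Ki from Cheng–Prusoff, ±SEM.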

In test [5] the target is T1, 5-hydroxytryptamine receptor 4. The test is described as follows: Binding affinity at 5-hydroxytryptamine 4 receptor in rat striatal membranes by [3H]GR-113808 displacement. In kind it is cell membranes, Striatum, Membrane. Put shortly:
as §2

For test [6], the species on record is Cavia porcellus. The test is described as follows: Agonist activity was assessed as the concentration which gave a 50% increase in the response to electrical stimulation in the guinea pig ileum. It is filed as functional. Put shortly: as §1
The target of test [7] is T2, 5-hydroxytryptamine receptor 4 (Cavia porcellus, UniProt O70528). The test can be described thus: The antagonist activity was calculated as the concentration which produced a 50% reduction against 5-hydroxytryptamine 4 receptor in guinea pig ileum. It is filed as functional, tissue-based.
T2 sequence (O70528 whole entry): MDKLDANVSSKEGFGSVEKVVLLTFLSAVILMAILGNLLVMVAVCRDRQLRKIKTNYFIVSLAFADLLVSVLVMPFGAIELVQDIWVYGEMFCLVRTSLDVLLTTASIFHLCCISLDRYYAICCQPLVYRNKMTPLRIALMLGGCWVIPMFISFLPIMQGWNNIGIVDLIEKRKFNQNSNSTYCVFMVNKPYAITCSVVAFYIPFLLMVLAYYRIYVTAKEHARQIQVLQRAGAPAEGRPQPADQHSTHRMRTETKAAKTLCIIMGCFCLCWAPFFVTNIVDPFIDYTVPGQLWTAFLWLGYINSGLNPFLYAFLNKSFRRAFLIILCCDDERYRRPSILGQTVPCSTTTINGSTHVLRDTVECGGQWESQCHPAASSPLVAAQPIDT
The target of test [8] is T2, 5-hydroxytryptamine receptor 4. The test is described as follows: concentration which gave a 50% increase in the response to electrical stimulation against 5-hydroxytryptamine 4 receptor in the guinea pig ileum. In kind it is functional, tissue-based. In outline: as §1
The species entered for test [9] is Cavia porcellus. The test is described as follows: Agonist activity was assessed as the concentration which gave a 50% increase in the response to electrical stimulation in the guinea pig ileum and is expressed as percent of the maximum 5-HT response = 14%. In kind it is functional. In outline:
as §1

Test [10] has as its target T2, 5-hydroxytryptamine receptor 4. The test can be described thus: concentration which gave a 50% increase in the response to electrical stimulation against 5-hydroxytryptamine 4 receptor in the guinea pig ileum. Activity expressed as percent of the maximum 5-HT response given in brackets. It is filed as functional, tissue-based. Put shortly: as §1
The species entered for test [11] is Cavia porcellus. The test is described as follows: Antagonist activity was calculated as the concentration which produced a 50% reduction in the submaximal of 5-HT induced contractions guinea pig ileum and is expressed as percent of the maximum 5-HT response = 60%. In kind it is functional.
Test [12] is filed under the species Cavia porcellus. The test can be described thus: Antagonist activity was calculated as the concentration which produced a 50% reduction in the submaximal of 5-HT induced contractions guinea pig ileum and is expressed as percent of the maximum 5-HT response = 70%. It is filed as functional.
The target in test [13] is T2, 5-hydroxytryptamine receptor 4. The test can be described thus: The antagonist activity was calculated as the concentration which produced a 50% reduction against 5-hydroxytryptamine 4 receptor in guinea pig ileum. 95% confidence limits are in brackets. In kind it is functional, tissue-based.

Bounds are passed on as bounds.

T1 sequence (Q62758 whole entry): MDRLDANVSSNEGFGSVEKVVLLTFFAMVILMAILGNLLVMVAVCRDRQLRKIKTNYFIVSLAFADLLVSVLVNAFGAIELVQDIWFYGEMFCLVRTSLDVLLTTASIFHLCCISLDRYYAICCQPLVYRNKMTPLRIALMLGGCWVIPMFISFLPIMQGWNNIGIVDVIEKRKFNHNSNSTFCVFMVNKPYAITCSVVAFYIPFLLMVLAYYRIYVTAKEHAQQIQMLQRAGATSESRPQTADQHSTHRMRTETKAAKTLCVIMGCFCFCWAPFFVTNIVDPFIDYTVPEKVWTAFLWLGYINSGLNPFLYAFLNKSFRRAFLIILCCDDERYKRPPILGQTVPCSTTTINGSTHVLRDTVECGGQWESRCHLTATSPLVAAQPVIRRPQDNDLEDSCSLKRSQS

With `COc1cc(N)c(Cl)cc1C(=O)OCCN1CCCCC1`, in [1], the EC50 was 4 nM.

In the case of `CCN(CC)CCOC(=O)c1cc(Cl)c(N)cc1OC`, in test [2], the concentration for half-maximal inhibition (IC50) is 77 nM. In addition, in [3], the EC50 entry is listed as “Not Active”.

On to `Nc1cccc(NC(=O)OCCN2CCCCC2)c1`, for which the inhibition constant (Ki) in test [4] was above 1000 nM.

For the compound `CCOc1ccccc1NC(=O)OCCN1CCCCC1`, in [5], the inhibition constant (Ki) turned out to be 2.6 nM. Moreover, the 50% inhibitory concentration (IC50) in test [2] was 62 nM. For the same compound, in [6], the EC50 is above 1000 nM.

In turn, `COc1cc(N)c(Cl)cc1NC(=O)OCCN1CC(C)CC(C)C1` (centres undefined) returned a Ki in [4] of 2.4 nM. In addition, the IC50 in test [7] is 180 nM. The compound also registered an EC50 in test [8] above 1000 nM.

In turn, `Nc1ccccc1NC(=O)OCCN1CCCCC1` showed a Ki in test [4] above 1000 nM.

As to `O=C(Nc1cccc(Cl)c1)OCCN1CCCCC1`, the inhibition constant Ki in [5] worked out at 60.8 nM. The IC50 in test [2] was above 1000 nM. For the same compound, the EC50 in [6] was above 1000 nM.

`COc1ccc(Cl)cc1NC(=O)OCCN1CCCCC1` returned an inhibition constant Ki in [5] of 4.2 nM. Moreover, in test [2], the half-maximal inhibitory concentration (IC50) is 30 nM. Moreover, the EC50 in [9] was around 1000 nM.

With `COc1ccccc1NC(=O)OCCCN1CCCCC1`, the Ki in [5] was found to be 81 nM.

Turning to `Cn1cc(C(=O)OCC2CCN(CCNS(C)(=O)=O)CC2)c2ccccc21`, the IC50 in test [2] is 13 nM. The EC50 entry in [3] is on record as “Not Active”.

`COc1ccccc1NC(=O)CCCN1CCCCC1` registered a Ki in [5] above 1000 nM.

In test [5], `O=C(Nc1ccccc1)OCCN1CCCCC1` registered a Ki of 31.7 nM. In addition, in test [2], the IC50 is around 1000 nM. In addition, the EC50 in [6] is above 1000 nM.

In the case of `COc1cc(N)c(Cl)cc1NC(=O)OCCN1CCCC1`, in test [4], affinity was put at a Ki of 125 nM. Moreover, the EC50 in test [10] is 200 nM.

With `Nc1ccc(NC(=O)OCCN2CCCCC2)cc1`, the Ki in test [4] is above 1000 nM.

With `COc1ccccc1NC(=O)OCCN1C[C@H](C)C[C@H](C)C1`, the Ki in test [5] was 2.6 nM. In [11], the IC50 is 160 nM. For the same compound, the EC50 in test [6] is above 1000 nM.

In test [4], `COc1cc(N)c(Cl)cc1NC(=O)OCCN1CCCCC1` came in with an inhibitory constant (Ki) of 39 nM. The compound also displayed an EC50 in test [8] above 1000 nM.

Turning to `CCOc1ccccc1NC(=O)OCCN1C[C@H](C)C[C@H](C)C1`, in [5], affinity was put at a Ki of 1.05 nM. Further, the EC50 in test [6] was above 1000 nM. In test [12], the IC50 was 30 nM.

The compound `CCN(CC)CCOC(=O)Nc1cc(Cl)c(N)cc1OC` gave an inhibition constant Ki in test [4] of 150 nM. Moreover, the half-inhibitory concentration (IC50) in [7] was 1000 nM. The same compound returned an EC50 in test [10] of 300 nM.

In turn, `COc1cc(N)c(Cl)cc1NC(=O)OCCN1CCCC(C)C1` (centres undefined) came in with an inhibition constant Ki in [4] of 10.2 nM.

Take `COc1cc(N)c(Cl)cc1NC(=O)OCCN1CCC(C)CC1`: affinity in [4] was put at a Ki of 25.1 nM. Moreover, in test [7], the half-inhibitory concentration (IC50) was 200 nM. The same compound yielded an EC50 in test [10] of 60 nM.

For the compound `O=C(Nc1ccc(Cl)cc1)OCCN1CCCCC1`, the inhibition constant Ki in test [5] amounted to 728 nM.

The compound `COc1cc(N)c(Cl)cc1NC(=O)CCCN1CCCCC1` showed an inhibition constant Ki in test [4] above 1000 nM.

In test [5], `COc1cc(N)c(Cl)cc1C(=O)OCCN1C[C@H](C)C[C@H](C)C1` gave an inhibitory constant (Ki) of 0.26 nM. Further, the IC50 in [2] is 11 nM. Further, in [3], the EC50 entry is “Not Active”.

For the compound `COc1cc(N)c(Cl)cc1NC(=O)OCCN1CCCCCC1`, affinity in test [4] was put at a Ki of 14.5 nM. In addition, the half-maximal inhibitory concentration (IC50) in test [13] was 207 nM. The same compound came in with an EC50 in test [8] of 100 nM.

Turning to `O=C(Nc1ccccc1Cl)OCCN1CCCCC1`, in test [5], the Ki was above 1000 nM.

Regarding `COc1ccccc1NC(=O)OCCN1CCCCC1`, the affinity in test [5] corresponds to a Ki of 8.9 nM. Moreover, the IC50 in test [2] was around 300 nM. In addition, the EC50 in test [9] was around 100 nM.

`COc1cccc(NC(=O)OCCN2CCCCC2)c1`: in test [5], the inhibitory constant (Ki) was 469 nM.

For `COc1ccc(NC(=O)OCCN2CCCCC2)cc1`, the inhibitory constant (Ki) in test [5] was above 1000 nM.

With `CCOc1ccccc1NC(=O)OCCN1CC(C)C[C@@H](C)C1` (single isomer, unassigned), in test [5], the inhibition constant (Ki) amounted to 1.16 nM. In addition, the concentration for half-maximal inhibition (IC50) in test [2] was 100 nM. The EC50 in test [6] is above 1000 nM.

Broadly, the IC50 is the midpoint of a concentration-inhibition curve. What is called Ki is a measure of affinity in units of concentration, obtained from inhibition or displacement. Read a high Ki as lower affinity.

The values are drawn from ChEMBL document CHEMBL1130206, “Arylcarbamate derivatives of 1-piperidineethanol as potent ligands for 5-HT4 receptors” (J Med Chem, 1997).
